Assay outcomes (PubChem BioAssay)
Sampled rows, rich in hits. Any-hit rate of the full collection: about 3.5%.
Ecoli rRNA inh = reduced GFP signal of wild-type E. coli, primary screen, bacterial rRNA inhibitor project, GFP/RFP fluorescence, OD600, single point; E. coli WT GFP vs humanized-ribosome RFP mutants, 24 h; hits give low values; DMSO median 0, no signal -100; GFP signal change (wild-type ribosome), % (no concentration beside the values); hit rate 1.6% among 350,000; AID 720706, 2013;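 active means significant combined selectivity score with lowered wild-type GFP, culture density cut under 30%, mutant RFP and density less affected; inactive means any of these conditions unmet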
ERAP1 inh = human ERAP1 aminopeptidase inhibitors, primary screen, biochemical, single point, plate reader. AID 652197, 2013. recombinant ERAP1, Leu-AMC fluorescence, 60 min. hit rate 0.15% among 340,000. inhibition, % at 10.7 µM;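 active means mean replicate inhibition of at least 30%, or all replicates individually reaching that 30% level; inactive means mean below 30% and not every replicate reaching it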;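 further: 0% = neutral control wells and 100% = L-leucinethiol positive control wells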
Target sequence (Q9NZ08 whole entry, looked up): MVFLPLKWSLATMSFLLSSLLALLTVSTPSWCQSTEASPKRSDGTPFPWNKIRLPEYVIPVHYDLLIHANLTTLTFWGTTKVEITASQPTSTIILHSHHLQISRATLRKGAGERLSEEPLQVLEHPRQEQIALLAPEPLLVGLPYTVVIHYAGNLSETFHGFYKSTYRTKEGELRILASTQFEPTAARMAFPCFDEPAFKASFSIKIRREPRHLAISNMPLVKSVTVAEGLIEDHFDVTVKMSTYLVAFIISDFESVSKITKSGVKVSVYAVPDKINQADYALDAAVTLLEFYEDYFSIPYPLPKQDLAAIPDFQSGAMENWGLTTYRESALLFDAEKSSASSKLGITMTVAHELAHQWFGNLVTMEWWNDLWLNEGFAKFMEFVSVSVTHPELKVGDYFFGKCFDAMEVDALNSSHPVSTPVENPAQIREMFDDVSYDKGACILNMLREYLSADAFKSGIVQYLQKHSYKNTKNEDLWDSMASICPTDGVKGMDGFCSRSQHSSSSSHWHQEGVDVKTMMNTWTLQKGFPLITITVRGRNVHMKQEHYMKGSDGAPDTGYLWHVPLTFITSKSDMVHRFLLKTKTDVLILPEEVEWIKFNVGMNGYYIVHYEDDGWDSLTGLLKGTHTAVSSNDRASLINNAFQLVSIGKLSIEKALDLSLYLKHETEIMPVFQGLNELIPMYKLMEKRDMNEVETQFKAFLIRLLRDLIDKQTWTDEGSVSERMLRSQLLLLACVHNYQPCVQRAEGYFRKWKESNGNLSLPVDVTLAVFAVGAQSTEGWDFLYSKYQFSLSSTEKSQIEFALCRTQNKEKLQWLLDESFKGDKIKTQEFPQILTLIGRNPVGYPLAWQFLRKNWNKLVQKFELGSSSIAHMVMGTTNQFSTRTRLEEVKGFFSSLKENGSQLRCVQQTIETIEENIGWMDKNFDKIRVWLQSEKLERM
FGF22 binding-1 = binders of human FGF22 protein, primary screen, FGF22 synaptogenesis inhibitor project, biophysical, thermal shift, single point; recombinant FGF22 thermal shift, SYPRO orange fluorescence; percent of sucrose octasulfate shift, DMSO zero; hit rate 1.5% among 340,000; Fibroblast growth factor 22 (Homo sapiens), Q9HCT0; activity (Tm shift, normalised), % at 9.99 µM;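 active means mean Tm shift, scaled 0 neutral to 100 positive control, at about 1.3% or above, every replicate too, limit read from the data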
Cneo AK release = Cryptococcus neoformans cell lysis inducers, primary screen, AK release luminescence, single concentration | lysis activity, % at 15 µM | AID 651654, 2012 | C. neoformans lysis, adenylate kinase release luminescence, 4 h; normalised: neutral wells 0, clomiphene wells 100 | hit rate 0.2% among 360,000;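 active means mean lysis activity across replicates of at least 80%, whatever share of replicates individually reach that level; inactive means mean lysis activity below 80%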
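Schedule: static 4 h at 37 °C with compound, 1 h detection; system: C. neoformans cells; benchmarks: Clomiphene as positive control; buffer or medium: fresh YPD medium; measure: luminescence rise reflecting yeast cell lysis; measured by: luminescent adenylate kinase detection reagent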
Env fusion inh = inhibitors of HIV-1 Env-driven cell-cell fusion, primary screen, HeLa-JRFL effector, CEM21 target cells, luciferase; AID 651610, 2012; inhibition, % at 12.3 µM; hit rate 1.1% among 360,000;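 active means mean replicate inhibition score of at least 50 and every replicate individually at or above 50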;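 further: 0% = plate neutral controls and 100% = maraviroc near 300 nM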
PGC1a acetyl inh = inhibitors of PGC1a acetylation signal, primary screen, cell-based, U2OS, AlphaScreen, inhibitor mode | inhibition, % at 15.6 µM | hit rate 0.17% among 350,000 | AlphaScreen anti-acetyl-lysine; with virally co-expressed GCN5 acetyltransferase | AID 651687, 2012;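 active means every replicate shows inhibition of at least 40%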;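 further: 0% = neutral control wells and 100% = positive control wells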
FGF22 binding-2 = binders of human FGF22 protein, dose response, FGF22 synaptogenesis inhibitor project, biophysical, thermal shift, cherry-pick retest; hit rate 2% among 1,000; recombinant FGF22 thermal shift, SYPRO orange fluorescence; thermal shift activity, °C (ΔTm) at 38 µM; shares compounds with FGF22 binding-1; AID 720646, 2013;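 active means fitted rise in melting shift crosses a set limit at or below the top valid dose tested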
FGF22 TSA DP = binders of human FGF22 protein, dose response, FGF22 synaptogenesis inhibitor project, biophysical, thermal shift, dry powder; shares compounds with FGF22 binding-1; Thermal shift assay, SYPRO orange, melting temperature shift; Tm shift (activity), % at 38 µM; 50 tested, under 10 active;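 active means compounds whose fitted dose curve of melting temperature shift rises past a set threshold within the tested doses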
TSA no protein = compound-only thermal shift signal without protein, dose response, artefact control for FGF22 binder project, biochemical, cherry-picked samples, RT-PCR instrument | AC50, µM (series often up to 38 µM) | shares compounds with FGF22 binding-1 | AID 743019, 2013 | compound-only SYPRO orange thermal shift counter-screen, no protein | hit rate 2% among 1,000;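 active means rising signal whose fitted curve reaches the 0.54 level within the top valid dose, showing a melting point, actives reach about 13 µM in these data; inactive means the rest, including activity in the opposite direction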; further: value is where the raw curve crosses a fixed level and not half-maximal
Numbers without * were called inactive; i = inactive; . = not tested or not shown; ! = repeats disagree; [ ] = dose if it differs, or a comment.

SMILES	Ecoli rRNA inh	ERAP1 inh	FGF22 binding-1	Cneo AK release	Env fusion inh	PGC1a acetyl inh	FGF22 binding-2	TSA no protein	others
C[C@H](CO)N1C[C@H](C)[C@H](CN(C)C(=O)Nc2ccccc2)Oc2ccc(NC(=O)Nc3ccccc3)cc2CC1=O	1	-1	1.2*	-4	-9[16.7 µM]	.	0.13	i
C[C@H]1CN([C@@H](C)CO)S(=O)(=O)c2ccc(C#Cc3ccccc3F)cc2O[C@@H]1CN(C)C(=O)Cc1cccnc1	-35	-1	8.3*	30	33[16.7 µM]	.	0.11[42 µM]	i
COc1ccc(-c2ccc(SCC(=O)c3ccc(F)cc3)nn2)cc1OC	-21	-5	0	2	2	29	.	.
O=C(NCCSc1ccccc1)c1cncc(Br)c1	.	.	.	.	.	-11	.	.
Cn1cnc(S(=O)(=O)N[C@H]2C=C[C@@H](CC(=O)Nc3ccccc3)O[C@H]2CO)c1	1	1	0	-8	0[16.7 µM]	-2	.	.
C[C@@H]1CN([C@H](C)CO)S(=O)(=O)c2ccc(C#CCN(C)C)cc2O[C@@H]1CN(C)Cc1ccccc1F	2	-1	4.7*!	-2	-16[16.7 µM]	-12	0.15	i
C[C@H](CO)N1C[C@H](C)[C@@H](CN(C)C(=O)CN(C)C)Oc2cc(C3=CCCCC3)ccc2S1(=O)=O	2	-6	1.6*	-1	0[16.7 µM]	-18	0.12[42 µM]	i
CC(C)C#Cc1cnc2c(c1)C(=O)N([C@H](C)CO)C[C@H](C)[C@H](CN(C)Cc1ccccc1F)O2	-5	2	0	-5	15[16.7 µM]	5	.	.
CC(=O)/C=C\c1ccccc1OC(=O)c1cc2ccccc2oc1=O	3	-5	0	0	1	10	.	.
Cc1noc(C)c1NC(=O)N(C)C[C@H]1OCCCC[C@@H](C)Oc2ccc(NC(=O)Nc3ccc4c(c3)OCO4)cc2C(=O)N([C@H](C)CO)C[C@@H]1C	4	-2	0	-3	11[16.7 µM]	11	.	.
Cc1sc2ncnc(N3CCN(S(=O)(=O)c4ccc(C(C)(C)C)cc4)CC3)c2c1C	9	-1	0	1	15	.	.	.
COC(=O)c1cn(NC(=O)Cc2ccccc2OC)c(=O)c2ccccc12	-4	0	2.1*	1	-1	1	0.046	i
O=[N+]([O-])c1ccc(N/N=C/c2sc(N3CCOCC3)nc2-c2ccccc2)c(S(=O)(=O)Nc2ccc(Cl)cc2)c1	-6	2	1	.	17	.	.	.
COc1cc(/C=N/NC(=O)c2cc3ccccc3[nH]2)ccc1O	-34	-26	2.7*	-4	17	-8	0.24	i	FGF22 TSA DP=0
Cn1c(=O)[nH]c(=O)c2c1nc(SCC(O)CO)n2CCCc1ccccc1 (stereo unspecified)	4	-2	1.4*	-1	-12	20	0.026	i
C[C@@H]1CN([C@@H](C)CO)S(=O)(=O)c2ccc(C3=CCCCC3)cc2O[C@H]1CN(C)C(=O)CN(C)C	6	-9	1.3*	6	25[16.7 µM]	-22	0.82	i
C[C@H]1CN([C@@H](C)CO)S(=O)(=O)c2ccc(C#Cc3ccccc3F)cc2O[C@H]1CN(C)C(=O)Cc1cccnc1	-4	-3	5.9*	2	-14[16.7 µM]	0	0.09[42 µM]	i
CSc1nc2nc(Cl)c(Cl)nc2[nH]1	-8	-40	1.4*	1	.	-9	0.039	i
COc1cc(/C=N/NC(=O)CCn2c3ccccc3c3ccccc32)ccc1O	-24	-1	2.1*	-4	.	-11	0.038	13µM*
C[C@H](O)C#Cc1ccc2c(c1)O[C@H](CN(C)C(=O)Cc1ccccn1)[C@@H](C)CN([C@H](C)CO)S2(=O)=O	4	0	1.4*	-7	-1[16.7 µM]	-4	-0.082	i
CCOC(=O)Cn1c2ccccc2n2nc(CCC(=O)O)c(=O)nc12	15	-7	19*	-5	-5	-14	0.081	i
C[C@H]1CCCCO[C@H](CN(C)Cc2ccc3c(c2)OCO3)[C@@H](C)CN([C@@H](C)CO)C(=O)c2cc(N(C)C)ccc2O1	-1	0	0	3	17[16.7 µM]	-34	.	.
Cc1ncc(CN2CCCC(CCC(=O)NCc3ccc(F)c(F)c3)C2)s1 (stereo unspecified)	2	5	0	.	6	.	.	.
CC(C)CC(=O)Nc1cccc(-c2nc3ncccc3o2)c1	2	1	0	0	-19	0	.	.
C[C@@H]1CN([C@H](C)CO)S(=O)(=O)c2ccc(-c3cncnc3)cc2O[C@@H]1CN(C)C(=O)CN(C)C	11	3	15*	1	-29[16.7 µM]	0	0.11	i
COc1ccc(C#Cc2cccc(-c3nc(C(=O)NCCCN4CCOCC4)cc4c3[C@@H](CCO)N(S(=O)C(C)(C)C)C4)c2)cc1OC (stereo partly specified)	-1	2	0	4	-34[16.7 µM]	.	.	.
CCOC(=O)Nc1nc(-c2ccc(F)cc2F)cs1	-4	3	0	.	-4	.	.	.
CCCC#Cc1ccc2c(c1)O[C@H](CN(C)C(C)=O)[C@@H](C)CN([C@@H](C)CO)S2(=O)=O	0	0	1.5*	56	-9[16.7 µM]	2	0.03	i
O=C(O)C1CSC(c2ccc3c(c2)OCO3)N1 (stereo unspecified)	8	0	2.7*	-2	-11	7	0.11	i
Cc1cc(-c2ccncc2)n2ncc(-c3ccccc3)c2n1	-5	0	0	1	-153	.	.	.
